This note sets out measurements from ChEMBL document CHEMBL5376017, “Glucosamine substituted sulfonylureas: IRS-PI3K-PKC-AKT-GLUT4 insulin signalling pathway intriguing agent” (RSC Med Chem, 2024).

Active and inactive are the calls of the source. The calls are words filed in the database; no cut-off is given here.

System in one series: not listed separately
The series can be described thus: Cytotoxicity against rat L6 cells assessed as cell viability at 50 to 250 uM incubated for 24 hrs by MTT assay relative to control. The note with it: dose 50-250 µM, read-out: Activity. In kind it is toxicity, cell-based. Summed up: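 Rat L6 myoblasts, 2 × 10^4 cells per mL, allowed to attach, then exposed for 24 h to five concentrations (50–250 μM) from DMSO stocks; 0.1% DMSO as negative control. MTT at 0.5 mg mL−1 added for 4 h, formazan dissolved in DMSO, absorbance read at 570 nm. Viability calculated against control. Triplicate wells, three independent experiments.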
For `CC(=O)OC[C@H]1OC(OC(C)=O)[C@H](NC(=O)NS(=O)(=O)c2ccccc2)[C@@H](OC(C)=O)[C@@H]1OC(C)=O` (stereo not given in full), the viability at 24 h, up to 250 µM turned out to be 50%.

As to `O=C(N[C@H]1C(O)O[C@H](CO)[C@@H](O)[C@@H]1O)NS(=O)(=O)c1ccc(Cl)cc1` (stereo not given in full), the viability at 24 h, up to 250 µM came to 50%.

A further series deals with L6. In words: Upregulation of IRS-1 expression in insulin resistant myotube differentiated rat L6 cells at 1 to 2 uM incubated for 24 hrs by qRT-PCR analysis. In kind it is functional, cell-based. The note with it: dose 1-2 µM. In a few lines: (§1)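 L6 myoblasts differentiated to myotubes in DMEM with 2% horse serum for 7 days, 2 × 10^4 cells per well. Insulin resistance induced in three steps: 25 mM glucose plus insulin for 24 h, then 5 mM glucose without insulin for 5 h, then insulin for 30 min. Compounds in DMEM with 2% inactivated FBS for 24 h. qPCR normalized to geometric mean of β-actin and γ-actin. Mean ± SEM, one-way ANOVA with Duncan test.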
Regarding `CC(=O)OC[C@H]1OC(OC(C)=O)[C@H](NC(=O)NS(=O)(=O)c2ccccc2)[C@@H](OC(C)=O)[C@@H]1OC(C)=O` (stereo not given in full), the result was Active.

For `O=C(N[C@H]1C(O)O[C@H](CO)[C@@H](O)[C@@H]1O)NS(=O)(=O)c1ccc(Cl)cc1` (stereo not given in full), the outcome was Active.

The next series deals with Soleus muscle. In words: Upregulation of IRS-1 expression in insulin resistant Sprague-Dawley rat soleus muscle at 1 to 2 uM incubated for 24 hrs by qRT-PCR analysis. In kind it is functional, tissue-based. The note with it: dose 1-2 µM. In a few lines: (§2)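 Isolated rat soleus muscle in gassed (95% O2–5% CO2) Krebs–Henseleit buffer. Insulin resistance induced in four steps: KHB with 0.1% BSA and 1 mM pyruvate for 24 h at 37 °C, then high glucose/insulin for 24 h, then 25 mM glucose for 5 h, then insulin for 30 min. Tissue then exposed in KHB for 24 h. qPCR normalized to β-/γ-actin geometric mean. Mean ± SEM, ANOVA/Duncan.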
Consider `CC(=O)OC[C@H]1OC(OC(C)=O)[C@H](NC(=O)NS(=O)(=O)c2ccccc2)[C@@H](OC(C)=O)[C@@H]1OC(C)=O` (stereo not given in full), for which the result was Active.

As to `O=C(N[C@H]1C(O)O[C@H](CO)[C@@H](O)[C@@H]1O)NS(=O)(=O)c1ccc(Cl)cc1` (stereo not given in full), the outcome was Active.

The next series relates to L6. The series can be described thus: Upregulation of PI3K expression in insulin resistant myotube differentiated rat L6 cells at 1 to 2 uM incubated for 24 hrs by qRT-PCR analysis. The series is classed as functional, cell-based. The note with it: dose 1-2 µM. In a few lines: as §1
A general note: In qPCR the cycle at which signal appears reflects the starting amount.
Regarding `CC(=O)OC[C@H]1OC(OC(C)=O)[C@H](NC(=O)NS(=O)(=O)c2ccccc2)[C@@H](OC(C)=O)[C@@H]1OC(C)=O` (stereo not given in full), the result was Active.

Turning to `O=C(N[C@H]1C(O)O[C@H](CO)[C@@H](O)[C@@H]1O)NS(=O)(=O)c1ccc(Cl)cc1` (stereo not given in full), the outcome was Active.

The test system of a further series is Soleus muscle. The series can be described thus: Upregulation of PI3K expression in insulin resistant Sprague-Dawley rat soleus muscle at 1 to 2 uM incubated for 24 hrs by qRT-PCR analysis. The note with it: dose 1-2 µM. In kind it is functional, tissue-based. Summed up:
as §2
For the molecule `CC(=O)OC[C@H]1OC(OC(C)=O)[C@H](NC(=O)NS(=O)(=O)c2ccccc2)[C@@H](OC(C)=O)[C@@H]1OC(C)=O` (stereo not given in full), the result was Active.

For the molecule `O=C(N[C@H]1C(O)O[C@H](CO)[C@@H](O)[C@@H]1O)NS(=O)(=O)c1ccc(Cl)cc1` (stereo not given in full), the result was Active.

For a further series, the system named is L6. The series can be described thus: Downregulation of PKC-alpha expression in insulin resistant myotube differentiated rat L6 cells at 1 to 2 uM incubated for 24 hrs by qRT-PCR analysis. In kind it is functional, cell-based. The note with it: dose 1-2 µM. In a few lines: as §1
On to `CC(=O)OC[C@H]1OC(OC(C)=O)[C@H](NC(=O)NS(=O)(=O)c2ccccc2)[C@@H](OC(C)=O)[C@@H]1OC(C)=O` (stereo not given in full), for which the result was Active.

For `O=C(N[C@H]1C(O)O[C@H](CO)[C@@H](O)[C@@H]1O)NS(=O)(=O)c1ccc(Cl)cc1` (stereo not given in full), the outcome was Active.

The test system of the next series is Soleus muscle. The series can be described thus: Downregulation of PKC-alpha expression in insulin resistant Sprague-Dawley rat soleus muscle at 1 to 2 uM incubated for 24 hrs by qRT-PCR analysis. The series is classed as functional, tissue-based. The note with it: dose 1-2 µM. Summed up:
as §2
For the molecule `CC(=O)OC[C@H]1OC(OC(C)=O)[C@H](NC(=O)NS(=O)(=O)c2ccccc2)[C@@H](OC(C)=O)[C@@H]1OC(C)=O` (stereo not given in full), the result was Active.

Take `O=C(N[C@H]1C(O)O[C@H](CO)[C@@H](O)[C@@H]1O)NS(=O)(=O)c1ccc(Cl)cc1` (stereo not given in full): the result was Active.

A further series deals with L6. In words: Upregulation of PKB/AKT2 expression in insulin resistant myotube differentiated rat L6 cells at 2 uM incubated for 24 hrs by qRT-PCR analysis. The series is classed as functional, cell-based.
Details: not given
In a few lines: as §1
As for `CC(=O)OC[C@H]1OC(OC(C)=O)[C@H](NC(=O)NS(=O)(=O)c2ccccc2)[C@@H](OC(C)=O)[C@@H]1OC(C)=O` (stereo not given in full), the outcome was Active.

On to `O=C(N[C@H]1C(O)O[C@H](CO)[C@@H](O)[C@@H]1O)NS(=O)(=O)c1ccc(Cl)cc1` (stereo not given in full), for which the result was Active.

The next series relates to Soleus muscle. In words: Upregulation of PKB/AKT2 insulin resistant Sprague-Dawley rat soleus muscle at 2 uM incubated for 24 hrs by qRT-PCR analysis. In kind it is functional, tissue-based.
Details: not given
In a few lines: as §2
As for `CC(=O)OC[C@H]1OC(OC(C)=O)[C@H](NC(=O)NS(=O)(=O)c2ccccc2)[C@@H](OC(C)=O)[C@@H]1OC(C)=O` (stereo not given in full), the outcome was Active.

With `O=C(N[C@H]1C(O)O[C@H](CO)[C@@H](O)[C@@H]1O)NS(=O)(=O)c1ccc(Cl)cc1` (stereo not given in full), the result was Active.

For another series, the system named is L6. The series can be described thus: Upregulation of GLUT4 expression in insulin resistant myotube differentiated rat L6 cells at 1 to 2 uM incubated for 24 hrs by qRT-PCR analysis. The note with it: dose 1-2 µM. The series is classed as functional, cell-based. In a few lines: as §1
For `CC(=O)OC[C@H]1OC(OC(C)=O)[C@H](NC(=O)NS(=O)(=O)c2ccccc2)[C@@H](OC(C)=O)[C@@H]1OC(C)=O` (stereo not given in full), the outcome was Active.

On to `O=C(N[C@H]1C(O)O[C@H](CO)[C@@H](O)[C@@H]1O)NS(=O)(=O)c1ccc(Cl)cc1` (stereo not given in full), for which the result was Active.

In the next series the test system is Soleus muscle. In words: Upregulation of GLUT4 expression in insulin resistant Sprague-Dawley rat soleus muscle at 1 to 2 uM incubated for 24 hrs by qRT-PCR analysis. The series is classed as functional, tissue-based. The note with it: dose 1-2 µM. Summed up: as §2
As for `CC(=O)OC[C@H]1OC(OC(C)=O)[C@H](NC(=O)NS(=O)(=O)c2ccccc2)[C@@H](OC(C)=O)[C@@H]1OC(C)=O` (stereo not given in full), the result was Active.

Turning to `O=C(N[C@H]1C(O)O[C@H](CO)[C@@H](O)[C@@H]1O)NS(=O)(=O)c1ccc(Cl)cc1` (stereo not given in full), the result was Active.

For another series, the system named is L6. In words: Upregulation of IRS-1 expression in insulin resistant myotube differentiated rat L6 cells incubated for 24 hrs by qRT-PCR analysis. The series is classed as functional, cell-based.
Details: not given
Summed up: as §1
Regarding `CCC1=C(C)CN(C(=O)NCCc2ccc(S(=O)(=O)NC(=O)N[C@H]3CC[C@H](C)CC3)cc2)C1=O`, the outcome was Active.

On to `CN(C)C(=N)NC(=N)N`, for which the outcome was Active.

Another series concerns Soleus muscle. In words: Upregulation of PI3K expression in insulin resistant Sprague-Dawley rat soleus muscle incubated for 24 hrs by qRT-PCR analysis.
Details: not given
In kind it is functional, tissue-based. Summed up: as §2
Regarding `CCC1=C(C)CN(C(=O)NCCc2ccc(S(=O)(=O)NC(=O)N[C@H]3CC[C@H](C)CC3)cc2)C1=O`, the result was Active.

For the molecule `CN(C)C(=N)NC(=N)N`, the result was Active.

The next series concerns L6. The series can be described thus: Downregulation of PKC-alpha expression in insulin resistant myotube differentiated rat L6 cells incubated for 24 hrs by qRT-PCR analysis. The series is classed as functional, cell-based.
Details: not given
In a few lines: as §1
Take `CCC1=C(C)CN(C(=O)NCCc2ccc(S(=O)(=O)NC(=O)N[C@H]3CC[C@H](C)CC3)cc2)C1=O`: the outcome was Active.

Consider `CN(C)C(=N)NC(=N)N`, for which the result was Active.

The next series concerns Soleus muscle. In words: Downregulation of PKC-alpha expression in insulin resistant Sprague-Dawley rat soleus muscle incubated for 24 hrs by qRT-PCR analysis. The series is classed as functional, tissue-based.
Details: not given
In a few lines:
as §2
Consider `CCC1=C(C)CN(C(=O)NCCc2ccc(S(=O)(=O)NC(=O)N[C@H]3CC[C@H](C)CC3)cc2)C1=O`, for which the result was Active.

In the case of `CN(C)C(=N)NC(=N)N`, the result was Active.

The subject of the next series is L6. The series can be described thus: Upregulation of PKB/AKT2 expression in insulin resistant myotube differentiated rat L6 cells incubated for 24 hrs by qRT-PCR analysis. The series is classed as functional, cell-based.
Details: not given
In a few lines:
as §1
Take `CCC1=C(C)CN(C(=O)NCCc2ccc(S(=O)(=O)NC(=O)N[C@H]3CC[C@H](C)CC3)cc2)C1=O`: the result was Active.

For `CN(C)C(=N)NC(=N)N`, the outcome was Active.

The test system of a further series is L6. The series can be described thus: Upregulation of GLUT4 expression in insulin resistant myotube differentiated rat L6 cells incubated for 24 hrs by qRT-PCR analysis. In kind it is functional, cell-based.
Details: not given
Summed up: as §1
For the molecule `CN(C)C(=N)NC(=N)N`, the result was Active.

A further series has as its system Soleus muscle. In words: Upregulation of GLUT4 expression in insulin resistant Sprague-Dawley rat soleus muscle incubated for 24 hrs by qRT-PCR analysis. The series is classed as functional, tissue-based.
Details: not given
Summed up: as §2
With `CCC1=C(C)CN(C(=O)NCCc2ccc(S(=O)(=O)NC(=O)N[C@H]3CC[C@H](C)CC3)cc2)C1=O`, the result was Active.

Turning to `CN(C)C(=N)NC(=N)N`, the outcome was Active.
